Assay outcomes from PubChem.
Rows were chosen to be rich in hits. Some 3.5% of all compounds tested hit in one or more screens of this group.
RGS4 pot: RGS4 potentiation or activation. HEK293 M3R/inducible RGS4, carbachol calcium flux Fluo4; active compounds read low. AID 463111. 310,000 compounds, 0.92% hits. B-score at 10 µM;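 active = B-score of the integrated calcium signal more than 4 SD below the library mean, with starting fluorescence not abnormally high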;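 note: negative B-score means reduced calcium response which marks RGS4 activation or potentiation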
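System – HEK293 FlpIn-TREx cells, stable M3R, doxycycline-inducible RGS4 · Reagent – ECmax carbachol challenge · Times – compound preincubation 20 min at room temperature before agonist · Technique – Fluo4 fluorescence kinetic imaging of calcium · Measure – B score of integrated Fluo4 ratio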
MrgX1 ag: activates human MrgX1 receptor signaling | MrgX1-HEK293 cells, Fluo-4 calcium fluorescence, agonist mode; active compounds read high | B-score at 10 µM | Q96LB2 | 310,000 compounds, 0.44% hits;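 active = calcium response B-score plate-corrected fluorescence ratio at least 3 library SD, with starting fluorescence B-score inside 5 SD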
Target sequence (Q96LB2 whole entry, looked up): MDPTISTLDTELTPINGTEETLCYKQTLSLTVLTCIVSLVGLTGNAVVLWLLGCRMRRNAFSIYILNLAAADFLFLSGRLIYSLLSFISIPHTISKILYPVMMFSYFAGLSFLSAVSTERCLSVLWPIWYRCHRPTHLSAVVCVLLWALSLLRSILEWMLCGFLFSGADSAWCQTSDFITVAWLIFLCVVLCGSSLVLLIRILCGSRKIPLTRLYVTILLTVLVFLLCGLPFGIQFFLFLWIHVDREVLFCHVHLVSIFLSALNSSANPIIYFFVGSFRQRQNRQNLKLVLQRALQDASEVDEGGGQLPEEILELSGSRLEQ
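Assay system: stable human MrgX1 HEK293 cell line. Quantity: 15,000 cells per well. Schedule: cells plated overnight, dye loaded 0.5 h 37 °C, 0.5 h room temperature. Detection: Fluo-4 NW calcium-flux fluorescence, kinetic read. Read-out basis: peak-minus-minimum fluorescence over baseline, converted to B scores. Control set: positive and negative control wells on each plate.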
RGS4 inh: inhibitors of human RGS4; P49798; 310,000 compounds, 0.45% hits; B-score at 10 µM; HEK293 M3R/RGS4 inducible, Fluo-4 calcium flux; active compounds read high; triggered by carbachol at its EC20;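 active = B-score, a plate-corrected calcium signal, over three deviations above library mean, with baseline fluorescence within five deviations of library mean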;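 note: RGS4 expression induced by doxycycline in cells with stable M3 receptor; B-score is computed from the integrated fluorescence ratio over baseline after carbachol; higher B-score means a larger calcium signal and so more RGS4 inhibition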
Target sequence (P49798 whole entry, looked up): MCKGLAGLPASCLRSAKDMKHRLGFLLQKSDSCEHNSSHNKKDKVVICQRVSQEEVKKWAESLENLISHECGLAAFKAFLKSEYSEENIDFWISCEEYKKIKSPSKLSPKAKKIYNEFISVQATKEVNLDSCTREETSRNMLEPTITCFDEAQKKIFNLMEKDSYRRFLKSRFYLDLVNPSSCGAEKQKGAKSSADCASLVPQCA
MrgX1 antagonist: antagonists of human MrgX1 receptor | Q96LB2 | MRGX1-HEK293 calcium flux, Fluo-4, BAM8-22 antagonism; active compounds read low | B-score at 10 µM | 310,000 compounds, 1.3% hits;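 active = calcium-response B-score plate-corrected more than 3 library SD below zero, starting fluorescence within 5 deviations, no agonist response on first addition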;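 note: peak minus trough fluorescence over baseline after final BAM8-22 challenge near maximal dose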
MrgX1 allo act: human MrgX1 positive allosteric modulation, primary screen; Q96LB2; MrgX1-HEK293, Fluo-4 calcium flux, FDSS; active compounds read high; B-score at 10 µM; 310,000 compounds, 0.63% hits;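 active = plate-corrected calcium response at least 3 library SD above typical, normal starting fluorescence, not activating the receptor alone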;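 note: compound read alongside a low EC10 to EC30 dose of BAM8-22 agonist; peak minus trough fluorescence over baseline measured at the second addition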
MrgX1 allo conf: human MrgX1 positive allosteric modulation, re-confirmation; shares compounds with MrgX1 allo act; MrgX1-HEK293, Fluo-4 calcium fluorescence, FDSS; activation (ratio percentage), % at 10 µM; 1,200 compounds, 13% hits; AID 602413;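 active = ratio at least 3 SD above the weak peptide control, stable starting fluorescence, no direct agonism earlier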;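 note: compound followed by low BAM8-22 agonist challenge near EC20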
HEK293 Ca flux: activity in parental HEK293 cells lacking MrgX1; 4,000 compounds, 2% hits; shares compounds with MrgX1 antagonist; Fluo-4 calcium fluorescence, FDSS; fluorescence ratio F(max-min)/F0 at 10 µM;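 active = duplicate-averaged calcium fluorescence ratio at least three times the standard deviation of buffer wells, a nonspecific response in parental cells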
HEK293 Ca counter: counter-screen for MrgX1 allosteric activators: effect in parental HEK293 cells | shares compounds with MrgX1 antagonist | parental HEK293 calcium flux, Fluo-4 fluorescence ratio; active compounds read high | fluorescence ratio F(max-min)/F0 at 10 µM | 4,000 compounds, 0.4% hits | AID 624114;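 active = calcium fluorescence ratio, averaged over duplicates, at least 3 SD of the buffer-well ratio, meaning a nonspecific response in receptor-free cells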;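 note: untransfected parental HEK293 lacking MrgX1 used as counterscreen for MrgX1 allosteric activators; fluorescence change taken during the second addition on a kinetic imager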
HEK293 Ca cntr2: activity in parental HEK293 cells lacking MrgX1 receptor; Fluo-4 calcium fluorescence (FDSS); active compounds read high; 4,000 compounds, 8.7% hits; AID 624115; fluorescence ratio F(max-min)/F0 at 10 µM; shares compounds with MrgX1 antagonist;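 active = calcium fluorescence ratio at least three times the spread of buffer wells, meaning a non-specific response in parental cells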
Hits are given with their value.

What do the screens show for `COc1ccc(CCNC(=S)c2ccccc2)cc1OC`?
RGS4 pot: inactive; MrgX1 ag: inactive; RGS4 inh: inactive; MrgX1 antagonist: inactive; MrgX1 allo act: inactive

How did O=C(CNS(=O)(=O)c1ccc(Br)cc1)Nc1ccc2c(c1)OCCO2 do in these assays?
RGS4 pot: inactive; RGS4 inh: inactive

Results for COc1ccc(CC(=O)Oc2ccccc2Cl)cc1S(=O)(=O)N1CCOCC1 ?
RGS4 pot: inactive; MrgX1 ag: inactive; RGS4 inh: inactive; MrgX1 antagonist: inactive; MrgX1 allo act: inactive

How did N#CC1=C(N)Oc2cc3ccccc3cc2C1c1cccnc1 (stereo not given) do in these assays?
RGS4 pot: inactive; MrgX1 ag: inactive; RGS4 inh: inactive; MrgX1 antagonist: inactive; MrgX1 allo act: inactive

How did Cc1cnc(C(=O)NC2CC(C)(C)Cc3c2cnn3-c2cccc(F)c2)cn1 (stereo not given) do in these assays?
RGS4 pot: inactive; MrgX1 ag: inactive; RGS4 inh: inactive; MrgX1 antagonist: inactive; MrgX1 allo act: 7.8; MrgX1 allo conf: inactive; HEK293 Ca flux: inactive; HEK293 Ca counter: inactive; HEK293 Ca cntr2: inactive

How did CN(C)CCn1c(=S)[nH]c2ncccc2c1=O do in these assays?
RGS4 pot: inactive; MrgX1 ag: inactive; RGS4 inh: inactive; MrgX1 antagonist: inactive; MrgX1 allo act: 13; MrgX1 allo conf: inactive; HEK293 Ca flux: inactive; HEK293 Ca counter: inactive; HEK293 Ca cntr2: inactive

How did O=C(Nc1nc2ccc(F)cc2s1)c1cccs1 do in these assays?
RGS4 pot: inactive; MrgX1 ag: inactive; RGS4 inh: inactive; MrgX1 antagonist: inactive; MrgX1 allo act: 9.3; MrgX1 allo conf: inactive; HEK293 Ca flux: inactive; HEK293 Ca counter: inactive; HEK293 Ca cntr2: inactive

What do the screens show for `CCc1ccccc1NC(=O)CNC(=O)c1cccc(S(=O)(=O)N2CCN(Cc3ccccc3)CC2)c1`?
RGS4 pot: inactive; MrgX1 ag: inactive; RGS4 inh: inactive; MrgX1 antagonist: inactive; MrgX1 allo act: inactive

Results for Cc1cc(/C=C2/SC(=S)N(c3cccc(Cl)c3)C2=O)c(C)n1-c1cccnc1 ?
RGS4 pot: inactive; MrgX1 ag: inactive; RGS4 inh: inactive; MrgX1 antagonist: inactive; MrgX1 allo act: 19; MrgX1 allo conf: inactive; HEK293 Ca flux: inactive; HEK293 Ca counter: inactive; HEK293 Ca cntr2: inactive

How did OC(c1ccccc1)(c1ccccc1)c1ncc[nH]1 do in these assays?
RGS4 pot: inactive; MrgX1 ag: inactive; RGS4 inh: inactive; MrgX1 antagonist: inactive; MrgX1 allo act: inactive

What do the screens show for `O=C(c1ccc(Cl)c(NC2=NC3CS(=O)(=O)CC3S2)c1)N1CCN(c2ccccc2)CC1` (stereo not given)?
RGS4 pot: inactive; MrgX1 ag: inactive; RGS4 inh: inactive; MrgX1 antagonist: inactive; MrgX1 allo act: inactive

Results for CCN(CC)CCN(C(=O)CCS(=O)(=O)c1ccccc1)c1nc2cc3c(cc2s1)OCO3 ?
RGS4 pot: inactive; MrgX1 ag: inactive; RGS4 inh: inactive; MrgX1 antagonist: inactive; MrgX1 allo act: inactive

How did O=C(Nc1cc(F)c(Br)cc1F)c1ccc(Cl)cc1 do in these assays?
RGS4 pot: inactive; MrgX1 ag: inactive; RGS4 inh: inactive; MrgX1 antagonist: inactive; MrgX1 allo act: 21.4; MrgX1 allo conf: 10.1%; HEK293 Ca flux: inactive; HEK293 Ca counter: inactive; HEK293 Ca cntr2: inactive

Results for COc1cc2c(cc1NC(=S)Nc1cccc3ccccc13)oc1ccccc12 ?
RGS4 pot: inactive; MrgX1 ag: inactive; RGS4 inh: inactive; MrgX1 antagonist: inactive; MrgX1 allo act: inactive

Results for Cc1ccc(NC(=O)N2CCCC2C(=O)Nc2ccc3c(c2)OCCO3)cc1 (stereo not given) ?
RGS4 pot: inactive; MrgX1 ag: inactive; RGS4 inh: inactive; MrgX1 antagonist: inactive; MrgX1 allo act: inactive

Results for N#Cc1ccccc1NC(=O)c1ccc2c(c1)OCCO2 ?
RGS4 pot: inactive; MrgX1 ag: inactive; RGS4 inh: inactive; MrgX1 antagonist: inactive; MrgX1 allo act: inactive

How did COc1ccc(-c2[nH]ncc2-c2cnn(-c3ccccc3)c2)c(O)c1 do in these assays?
RGS4 pot: inactive; MrgX1 ag: inactive; RGS4 inh: inactive; MrgX1 antagonist: inactive; MrgX1 allo act: 9.4; MrgX1 allo conf: inactive; HEK293 Ca flux: inactive; HEK293 Ca counter: inactive; HEK293 Ca cntr2: inactive

Results for Cn1c(=O)c2c(nc(CN3CCc4ccccc4C3)n2Cc2ccccc2)n(C)c1=O ?
RGS4 pot: inactive; MrgX1 ag: inactive; RGS4 inh: inactive; MrgX1 antagonist: inactive; MrgX1 allo act: 17; MrgX1 allo conf: 13%; HEK293 Ca flux: inactive; HEK293 Ca counter: inactive; HEK293 Ca cntr2: inactive

Results for COc1ccc(Br)cc1S(=O)(=O)Nc1cccc(C)n1 ?
RGS4 pot: inactive; MrgX1 ag: inactive; RGS4 inh: inactive; MrgX1 antagonist: inactive; MrgX1 allo act: 12.4; MrgX1 allo conf: inactive; HEK293 Ca flux: inactive; HEK293 Ca counter: inactive; HEK293 Ca cntr2: inactive

What do the screens show for `O=C(Nc1ncccc1Cl)c1cc2ccccc2o1`?
RGS4 pot: inactive; MrgX1 ag: inactive; RGS4 inh: inactive; MrgX1 antagonist: inactive; MrgX1 allo act: inactive

Results for C=C(C)CNC(=S)Nc1cccc(S(=O)(=O)NC2=NCCC2)c1 ?
RGS4 pot: inactive; MrgX1 ag: inactive; RGS4 inh: inactive; MrgX1 antagonist: inactive; MrgX1 allo act: 11; MrgX1 allo conf: inactive; HEK293 Ca flux: inactive; HEK293 Ca counter: inactive; HEK293 Ca cntr2: inactive

What do the screens show for `COc1ccccc1N1CCN(C(=O)c2cc3cc(C)ccc3[nH]2)CC1`?
RGS4 pot: inactive; MrgX1 ag: inactive; RGS4 inh: inactive; MrgX1 antagonist: inactive; MrgX1 allo act: 11; MrgX1 allo conf: inactive; HEK293 Ca flux: inactive; HEK293 Ca counter: inactive; HEK293 Ca cntr2: inactive

What do the screens show for `O=C(Nc1ccc(Cl)c(Cl)c1)c1ccccc1`?
MrgX1 ag: inactive; MrgX1 antagonist: inactive; MrgX1 allo act: 8; MrgX1 allo conf: inactive; HEK293 Ca flux: inactive; HEK293 Ca counter: inactive; HEK293 Ca cntr2: inactive

How did NNc1nc(-c2ccccc2Cl)nc2sc3c(c12)CCCC3 do in these assays?
RGS4 pot: inactive; MrgX1 ag: inactive; RGS4 inh: inactive; MrgX1 antagonist: inactive; MrgX1 allo act: 32; MrgX1 allo conf: inactive; HEK293 Ca flux: inactive; HEK293 Ca counter: inactive; HEK293 Ca cntr2: inactive
